From ChEMBL document CHEMBL4373712, “Bioactivatable Pseudotripeptidization of Cyclic Dipeptides To Increase the Affinity toward Oligopeptide Transporter 1 for Enhanced Oral Absorption: An Application to Cyclo(l-Hyp-l-Ser) (JBP485)” (J Med Chem, 2019)

Tests used:
Rattus norvegicus = experiment: Anti-hepatitis activity in ANIT-induced po dosed Sprague-Dawley rat model of cholestasis assessed as reduction in serum total bilirubin level administered 30 mins prior to ANIT challenge and subsequent dosing at 8, 22, 32, and 46 hrs post ANIT challenge and measured 48 hrs post ANIT challenge; format: functional, organism-based
Outline: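 Male SD rats, 6 weeks old, fasted 12 h, 6 per group. Cholestasis induced by ANIT 50 mg/kg ip in olive oil. Test agents were given in water; UDCA 100 mg/kg was given orally in CMC-Na. Dosing at 30 min before and 8, 22, 32 and 46 h after ANIT. Serum taken from the abdominal aorta under chloral hydrate anesthesia at 48 h; total bilirubin measured with an assay kit.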

[1] = molecular target: T1, Solute carrier family 15 member 1 (Homo sapiens, UniProt P46059); experiment: Substrate activity at PEPT1 in human Caco2 cells assessed as protein-mediated drug uptake at 0.5 mM measured after 10 mins in pH 7.4 HBSS buffer by UPLC-MS/MS analysis; format: ADME, cell-based; conditions: caco-2, pH 7.4, 10 min, 500 µM
T1 sequence (P46059 whole entry): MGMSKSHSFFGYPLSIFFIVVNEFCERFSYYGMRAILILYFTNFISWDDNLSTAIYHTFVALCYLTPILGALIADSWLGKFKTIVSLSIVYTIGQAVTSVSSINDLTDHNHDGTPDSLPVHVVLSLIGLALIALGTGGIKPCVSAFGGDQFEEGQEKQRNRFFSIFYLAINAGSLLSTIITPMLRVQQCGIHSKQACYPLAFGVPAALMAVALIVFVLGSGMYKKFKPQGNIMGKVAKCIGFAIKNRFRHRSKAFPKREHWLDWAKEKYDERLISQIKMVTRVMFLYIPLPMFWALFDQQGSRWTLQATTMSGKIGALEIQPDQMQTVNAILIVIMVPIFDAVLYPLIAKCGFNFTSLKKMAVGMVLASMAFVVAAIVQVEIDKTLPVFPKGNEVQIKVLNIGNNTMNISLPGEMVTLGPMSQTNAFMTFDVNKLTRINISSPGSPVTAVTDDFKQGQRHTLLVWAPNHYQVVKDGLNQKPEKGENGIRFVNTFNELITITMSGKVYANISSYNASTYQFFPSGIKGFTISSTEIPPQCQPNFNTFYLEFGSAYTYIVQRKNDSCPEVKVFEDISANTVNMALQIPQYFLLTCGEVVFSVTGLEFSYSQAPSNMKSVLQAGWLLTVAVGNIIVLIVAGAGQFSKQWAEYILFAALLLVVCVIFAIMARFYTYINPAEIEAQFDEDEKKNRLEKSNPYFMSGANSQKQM
Outline: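 Caco-2 cells incubated 10 min with 0.5 mM compound in HBSS at pH 6.0 or pH 7.4, washed three times in ice-cold PBS pH 7.4, homogenised. Protein by DC assay; drug by UPLC-MS/MS; n=3.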

[2] = Half life in pH 5.8 phosphate buffer at 5 mM by HPLC analysis; format: physicochemical
Outline: (§1)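 Compound at 5 mM in 0.1 M HCl, pH 4.5 acetate buffer, pH 5.8/6.8/7.2 phosphate buffers, SGF (pH 1.2) and SIF (pH 6.8), prepared per Chinese Pharmacopoeia. Samples taken at 0-20 h and analyzed by HPLC-UV. k = 2.303×slope of log C versus time; t1/2 = 0.693/k.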

[3] = molecular target: T2, Solute carrier family 15 member 1 (Rattus norvegicus, UniProt P51574); experiment: Ratio of compound effect for substrate activity at PEPT1 in Sprague-Dawley rat jejunum assessed as effective permeability in absence of non-metabolized PEPT1 substrate Gly-Sar to compound effect for substrate activity at PEPT1 in Sprague-Dawley rat jejunum assessed as effective permeability in presence of non-metabolized PEPT1 substrate Gly-Sar; format: ADME
T2 sequence (P51574 whole entry): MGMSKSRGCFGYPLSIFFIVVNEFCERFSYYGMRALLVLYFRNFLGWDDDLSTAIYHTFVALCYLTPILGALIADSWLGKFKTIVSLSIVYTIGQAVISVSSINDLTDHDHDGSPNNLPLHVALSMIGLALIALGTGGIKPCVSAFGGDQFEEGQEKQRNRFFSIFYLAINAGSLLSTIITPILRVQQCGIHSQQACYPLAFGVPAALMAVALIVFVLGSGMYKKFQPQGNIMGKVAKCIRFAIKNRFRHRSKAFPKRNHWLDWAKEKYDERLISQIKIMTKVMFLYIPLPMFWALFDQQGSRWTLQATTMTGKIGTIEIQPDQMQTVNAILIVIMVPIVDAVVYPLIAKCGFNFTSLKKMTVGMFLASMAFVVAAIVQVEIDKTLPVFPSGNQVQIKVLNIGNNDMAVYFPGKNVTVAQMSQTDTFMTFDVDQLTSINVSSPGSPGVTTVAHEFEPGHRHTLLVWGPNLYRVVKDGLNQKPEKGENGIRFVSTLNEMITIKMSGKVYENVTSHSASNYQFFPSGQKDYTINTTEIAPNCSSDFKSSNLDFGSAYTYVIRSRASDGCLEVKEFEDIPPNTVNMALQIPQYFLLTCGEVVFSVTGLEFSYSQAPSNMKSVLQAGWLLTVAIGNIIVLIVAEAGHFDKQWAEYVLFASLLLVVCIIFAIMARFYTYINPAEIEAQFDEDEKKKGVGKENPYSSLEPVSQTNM

[4] = Half life in Sprague-Dawley rat plasma at 5 mM by HPLC analysis; format: ADME, cell-free
Outline: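 Jejunum and liver homogenates from male SD rats in pH 7.4 PBS, adjusted to 200 µg/mL protein, and rat plasma. Each incubated with compound at 5 mM at 37 °C.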

[5] = Half life in pH 6.8 phosphate buffer at 5 mM by HPLC analysis; format: physicochemical; outline: as §1
[6] = Half life in 0.1 M HCl at 5 mM by HPLC analysis; format: physicochemical; outline: as §1
[7] = molecular target: T2, Solute carrier family 15 member 1; experiment: Substrate activity at PEPT1 in Sprague-Dawley rat jejunum assessed as effective permeability at 5 mM measured after 15 to 120 mins by HPLC analysis; format: ADME, tissue-based; conditions: 5000 µM
Outline: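 In situ single-pass jejunal perfusion in fasted (12 h) male SD rats anaesthetised with urethane 1.5 g/kg i.p. About 10 cm of jejunum was perfused at 0.2 mL/min with pH 6.0 HEPES buffer containing 5 mM compound. Outflow was collected 15–120 min after steady state and assayed by HPLC. Peff was calculated from outlet/inlet concentration and volume ratios and segment radius and length.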

SMILES | Activity (Rattus norvegicus) | Drug uptake [1] | half-life at 5000 µM [2] | Ratio [3] | half-life at 5000 µM [4] | half-life at 5000 µM [5] | half-life at 5000 µM [6] | Peff [7]
CC(C)[C@H](N)C(=O)OC[C@@H]1NC(=O)[C@@H]2C[C@@H](O)CN2C1=O | Dose-dependent effect | Not Active | > 20 h | 6.8 | 2.9 h | 7.7 h | > 20 h | Permeable
O=C1N[C@@H](CO)C(=O)N2C[C@H](O)C[C@@H]12 | Dose-dependent effect | Not Active | > 20 h | 2.5 | > 20 h | > 20 h | > 20 h | Permeable
